Laboratory results as given in ChEMBL document CHEMBL1123845 (J Med Chem, 1987).
Calls of active or inactive are those of the source. The calls are words filed in the database; no cut-off is given here.

Biological target: T1, Polyunsaturated fatty acid 5-lipoxygenase (Rattus norvegicus) (UniProt P12527)
T1 sequence (whole entry): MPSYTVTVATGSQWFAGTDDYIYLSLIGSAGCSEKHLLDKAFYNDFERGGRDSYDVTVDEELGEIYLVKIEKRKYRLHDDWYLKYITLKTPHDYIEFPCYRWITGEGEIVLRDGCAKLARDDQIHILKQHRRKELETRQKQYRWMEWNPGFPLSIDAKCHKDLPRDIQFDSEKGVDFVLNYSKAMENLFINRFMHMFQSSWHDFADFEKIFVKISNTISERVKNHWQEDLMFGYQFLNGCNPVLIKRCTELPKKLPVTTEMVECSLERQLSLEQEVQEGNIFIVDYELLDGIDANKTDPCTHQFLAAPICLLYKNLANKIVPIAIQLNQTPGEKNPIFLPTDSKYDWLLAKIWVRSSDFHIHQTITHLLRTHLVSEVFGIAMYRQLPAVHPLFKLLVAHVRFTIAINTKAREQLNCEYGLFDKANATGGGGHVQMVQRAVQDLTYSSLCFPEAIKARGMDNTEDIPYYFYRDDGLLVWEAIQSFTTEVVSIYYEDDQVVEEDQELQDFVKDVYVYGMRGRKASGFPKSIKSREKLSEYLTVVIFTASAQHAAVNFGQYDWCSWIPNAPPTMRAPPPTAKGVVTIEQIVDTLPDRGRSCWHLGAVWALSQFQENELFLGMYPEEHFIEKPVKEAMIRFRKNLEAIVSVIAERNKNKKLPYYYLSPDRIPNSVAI
Assay: Compound was evaluated for the inhibition of rat basophilic leukemia-1 (RBL-1) 5-Lipoxygenase at 40 uM
Type: cell-based
Summary of the method: (§1)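 Enzyme source: 20000g supernatant of sonicated RBL-1 cells (1.5 × 10⁶ cell equivalents) in pH 6.8 BES/PIPES buffer with EDTA, CaCl₂ and NaCl. Compound or 2% DMSO vehicle preincubated 20 min at 37 °C. Reaction started with 66 μM arachidonic acid carrying [¹⁴C] tracer and run 5 min. Acid stop, ether extraction, then TLC. [¹⁴C]5-HETE counted and corrected by [³H]-5-HETE recovery.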

| Structure (SMILES) | inhibition [%] |
| --- | --- |
| CCCCCCC(O)/C=C/C=C/CCCCCCCCCC(=O)O (stereo not given) | 49 |

Biological target: T1, Polyunsaturated fatty acid 5-lipoxygenase (Rattus norvegicus)
Assay: Compound was evaluated for the inhibition of rat basophilic leukemia-1 (RBL-1) 5-Lipoxygenase at 300 uM
Type: cell-based
Summary of the method: as §1

| Structure (SMILES) | inhibition [%] |
| --- | --- |
| CCCC(O)/C=C/C#CCCCCCCCCC(=O)O (stereo not given) | 46 |
| CCCCC[C@H](O)/C=C/C=C\CCCCCCCC(=O)OC | 34 |
| CCCCC[C@H](O)/C=C/C=C\CCCCCCCCCC(=O)OC | 34 |

Biological target: T1, Polyunsaturated fatty acid 5-lipoxygenase (Rattus norvegicus)
Assay: Compound was evaluated for the inhibition of rat basophilic leukemia-1 (RBL-1) 5-Lipoxygenase at 33 uM
Type: cell-based
Summary of the method: as §1

| Structure (SMILES) | inhibition [%] |
| --- | --- |
| CCCCCC1/C=C/C#CCCCCCCCCCC(=O)O1 (stereo not given) | 16 |

Biological target: T1, Polyunsaturated fatty acid 5-lipoxygenase (Rattus norvegicus)
Assay: Inhibition of rat basophilic leukemia-1 (RBL-1) 5-Lipoxygenase at 100 uM
Type: cell-based
Summary of the method: as §1

| Structure (SMILES) | inhibition [%] |
| --- | --- |
| CCCCCC/C=C/C=C\CCCCCCCCCC(=O)O | 16 |
| COC(=O)CCCCC(O)/C=C/C=C/CCCCCCCCCC(=O)O (stereo not given) | 31 |
| CCCCCC(O)/C=C/C#CCCCCCCCC(=O)O (stereo not given) | 24 |
| CCCCCC(O)/C=C/C#CCCCCCCC(=O)O (stereo not given) | 18 |
| CCCCCC/C=C/C#CCCCCCCCCCC(=O)O | 48 |
| CCCCCC(O)C#C/C=C/CCCCCCCCCC(=O)O (stereo not given) | 30 |
| CCCCCC(/C=C/C#CCCCCCCCCCC(=O)O)OC(C)=O (stereo not given) | 40 |
| CCCCCC(O)/C=C\C=C/CCCCCCCCCC(=O)O (stereo not given) | 44 |
| O=C(O)CCCCCCCCC/C=C\C=C\C(O)CCCCCO (stereo not given) | 46 |
| CCCCCC(O)/C=C/C=C/CCCCCCCCC(=O)O (stereo not given) | 39 |
| CCCCCC(O)/C=C/C=C/CCCCCC(=O)O (stereo not given) | 17 |
| CCCCCC1/C=C/C=C\CCCCCCCCCC(=O)O1 (stereo not given) | 42 |
| COC(=O)CCCCC(O)/C=C/C#CCCCCCCCCCC(=O)O (stereo not given) | 22 |
| CCCCCC(O)c1cccc(OCCCCCCCC(=O)O)c1 (stereo not given) | 23 |

Biological target: T2, Polyunsaturated fatty acid 5-lipoxygenase (Rattus norvegicus, UniProt P12527)
T2 sequence (P12527 whole entry): T1 sequence (whole entry)
Assay: Inhibition of rat basophilic leukemia-1 (RBL-1) 5-lipoxygenase
Type: cell-based
Summary of the method: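 Enzyme source: 20000g supernatant of sonicated RBL-1 cells (1.5 × 10⁶ cell equivalents) in pH 6.8 BES/PIPES buffer with EDTA, CaCl₂ and NaCl. Compound or 2% DMSO vehicle preincubated 20 min at 37 °C. Acid stop, ether extraction, then TLC. [¹⁴C]5-HETE counted and corrected by [³H]-5-HETE recovery.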

| Structure (SMILES) | IC50 [µM] |
| --- | --- |
| CCCCC[C@H](O)/C=C/C=C\CCCCCCCCCC(=O)O | 26 |
| CCCCCC(O)C#CC#CCCCCCCCCCC(=O)O (stereo not given) | 27 |
| CCCCCC(O)/C=C/C#CCCCCCCCCC(=O)O (stereo not given) | 73 |
| CCCCC[C@@H](/C=C/C=C\C/C=C\C/C=C\CCCC(=O)O)OC(C)=O | 17 |
| CCCC(O)/C=C/C#CCCCCCCCCCC(=O)O (stereo not given) | 260 |
| CCCCC[C@H](O)/C=C/C=C\C/C=C\C/C=C\CCCCCC(=O)O | 62 |
| CCCCC/C=C\C/C=C\C/C=C\C=C\C(O)CCCC(=O)O (stereo not given) | 77 |
| CCCCCC(/C=C/C=C\CCCCCCCCCC(=O)O)OC(C)=O (stereo not given) | 76 |
| CCCCC[C@H](O)/C=C/C=C\C/C=C\C/C=C\CCCCCC(=O)OC | 6.5 |
| O=C(O)CCCCCCCCC/C=C/C=C/C(O)CC1CCCC1 (stereo not given) | 61 |
| CCCCC[C@H](O)/C=C/C=C\C/C=C/CCCCC(=O)O | 29 |
| CCCCC/C=C\C/C=C\C/C=C\C=C\C1CCCC(=O)O1 (stereo not given) | 23 |
| CCCCCC(O)/C=C\C=C\CCCCCCCCCC(=O)O (stereo not given) | 58 |
| CCCCCC(O)/C=C/C#CCCCCCCCCCC(=O)O (stereo not given) | 66 |
| CCCCC[C@H](O)/C=C/C=C\C/C=C\C=C\C1CCCC(=O)O1 (stereo not given in full) | 25 |
| CCCCCC(O)/C=C/C=C\CCCCCCCCCC(=O)O (stereo not given) | 35 |
| CCCCCC(=O)/C=C/C=C\CCCCCCCCCC(=O)O | 55 |
| CCCCC[C@H](O)/C=C/C=C\C/C=C\C/C=C\CCCC(=O)O [ICOMUCRET] | 7.3 |
| CCCCCCC(O)/C=C/C#CCCCCCCCCCC(=O)O (stereo not given) | 32 |
| CCCCCC(=O)/C=C/C=C\C/C=C\C/C=C\CCCC(=O)O | 26 |
| CCCCC[C@H](O)/C=C/C=C\C/C=C\C/C=C\CCCC(=O)OC | 64 |
| CCCCC[C@@H](/C=C/C=C\C/C=C\C/C=C\CCCC(=O)OC)OC(C)=O | 7.2 |
| CCCCC[C@@H](/C=C/C=C\C/C=C\C/C=C\CCCC(=O)O)OO | 3.4 |
| CCCCC[C@H](O)/C=C/C=C\CCCCCCCC(=O)O | 82 |
| CCCC(O)/C=C/C=C/CCCCCCCCCC(=O)O (stereo not given) | 160 |
| CCCCC[C@H](O)/C=C\C=C/C/C=C\CCCCCCC(=O)O | 77 |
| CCCCC[C@H](O)/C=C/C=C\C/C=C\C=C\C(O)CCCC(=O)O (stereo not given in full) | 270 |
| O=C(O)CCCCCCCCCC#C/C=C/C(O)CC1CCCC1 (stereo not given) | 82 |

Biological target: T1, Polyunsaturated fatty acid 5-lipoxygenase (Rattus norvegicus)
Assay: Compound was evaluated for the inhibition of rat basophilic leukemia-1 (RBL-1) 5-Lipoxygenase at 30 uM
Type: cell-based
Summary of the method: as §1

| Structure (SMILES) | inhibition [%] |
| --- | --- |
| CCCCCC(O)/C=C/C=C/CCCCCCCCCC(=O)O (stereo not given) | 33 |
| CCCCCC(O)/C=C/C=C/CCCCCCCCCCC(=O)O (stereo not given) | 41 |
| CCCCCC(O)/C=C/C#CCCCCCCCCCCC(=O)O (stereo not given) | 24 |
| CCCCCC/C=C/C#CCCCCCCCCC(=O)O | 33 |
| CCCCC[C@H](O)/C=C/C=C\CCCCCCCCCC(=O)N(CC)CC | 39 |
| CCCCCC(O)/C=C/C#CCCCCCCCCCC(=O)N(CC)CC (stereo not given) | 49 |

Biological target: T1, Polyunsaturated fatty acid 5-lipoxygenase (Rattus norvegicus)
Assay: Compound was evaluated for the inhibition of rat basophilic leukemia-1 (RBL-1) 5-Lipoxygenase at 10 uM
Type: cell-based
Summary of the method: as §1

| Structure (SMILES) | inhibition [%] |
| --- | --- |
| CCCCCC(O)/C=C/C=C/CCCCCCC(=O)O (stereo not given) | 24 |

Biological target: T2, Polyunsaturated fatty acid 5-lipoxygenase
Assay: (§2) Compound was evaluated for the inhibition of rat basophilic leukemia-1 (RBL-1) 5-Lipoxygenase at 100 uM; NS = no significant activity
Type: cell-based
Summary of the method: as §1

| Structure (SMILES) | IC50 |
| --- | --- |
| CCCCCC(O)/C=C/C=C/CCCCC(=O)O (stereo not given) | Not Active |

Biological target: T1, Polyunsaturated fatty acid 5-lipoxygenase (Rattus norvegicus)
Assay: Compound was evaluated for the inhibition of rat basophilic leukemia-1 (RBL-1) 5-Lipoxygenase at 75 uM
Type: cell-based
Summary of the method: as §1

| Structure (SMILES) | inhibition [%] |
| --- | --- |
| CCCCCC(O)CC/C=C\CCCCCCCCCC(=O)O (stereo not given) | 36 |

Biological target: T1, Polyunsaturated fatty acid 5-lipoxygenase (Rattus norvegicus)
Assay: as §2
Type: cell-based
Summary of the method: as §1

| Structure (SMILES) | inhibition |
| --- | --- |
| O=C(O)CCCCCCCCCC#C/C=C/C(O)CCCCC(=O)O (stereo not given) | inactive |
| CCCCCC(O)/C=C/C#CCCCCC(=O)O (stereo not given) | inactive |
| CCCCCC(O)/C=C/C#CCCCCCC(=O)O (stereo not given) | inactive |
| CCCCC[C@H](O)CCCCCCCCCCCCCC(=O)O | inactive |
